# The source made the active and inactive calls. The rule behind the calls is not given here.
# Experiments:
# HREC [1] = assay: Suppression of VEGF-A-induced cell migration in HREC assessed as effect on crossing cells count at 2 uM incubated for 24 to 72 hrs by wound healing assay; type: functional; conditions: Homo sapiens, time 24-72 hrs
# HREC [2] = assay: (§1) Suppression of VEGF-A-induced angiogenesis in HREC assessed as reduction of the ramification number at 5 uM incubated for 24 hrs by Matrigel based tube formation assay; type: functional; conditions: Homo sapiens
# Summary of the method: (§2)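 HRECs plated on Matrigel in the presence of VEGF-A. Emerging branch points (ramification number) from tube formation were quantified by phase-contrast imaging.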
# HREC [3] = assay: Effect on cell migration of in HREC at 2 uM incubated for 24 to 72 hrs by wound healing assay; type: functional; conditions: Homo sapiens, time 24-72 hrs
# [4] = Cytotoxicity in HREC assessed as reduction in cell viability incubated for 96 hrs by MTT assay; type: functional; conditions: Homo sapiens
# Summary of the method: (§3)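 HREC were exposed to the test agent for 24, 48, 72 or 96 h. Viability was measured by MTT, and IC50 values were derived for each time point.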
# [5] = target: Sigma non-opioid intracellular receptor 1 (Cavia porcellus, UniProt Q60492); assay: Displacement of [3H]-pentazocine from sigma1 receptor in guinea pig brain membranes by scintillation counting; type: cell membranes, Cell membrane
# HREC [6] = assay: Effect on cell migration of in HREC at 5 uM incubated for 24 to 72 hrs by wound healing assay; type: functional; conditions: Homo sapiens, time 24-72 hrs
# Summary of the method: (§4)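 A scratch wound was made in a confluent HREC monolayer, which was then kept in 1% FBS medium, either basal or with VEGF-A 80 ng/mL. (+)-Pentazocine (1 or 2 μM) was added where indicated. Wound-edge cell advancement was scored as a percentage at 24 and 72 h after the scratch.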
# HREC [7] = assay: (§5) Cytotoxicity in HREC assessed as reduction in cell counts at 5 uM incubated for 24 hrs under basal conditions by Trypan blue dye exclusion assay; type: functional; conditions: Homo sapiens
# Summary of the method: (§6)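 HRECs grown in medium with 1% FBS under basal conditions, no VEGF-A. Exposure 24 or 72 h. Read-out is the count of live cells excluding dye in a Trypan blue exclusion test.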
# [8] = Cytotoxicity in HREC assessed as reduction in cell viability incubated for 72 hrs by MTT assay; type: functional; conditions: Homo sapiens; summary of the method: as §3
# HREC [9] = assay: (§7) Cytotoxicity in HREC assessed as reduction in cell counts at 5 uM incubated for 72 hrs under basal conditions by Trypan blue dye exclusion assay; type: functional; conditions: Homo sapiens; summary of the method: as §6
# [10] = Cytotoxicity in HREC assessed as reduction in cell viability incubated for 24 hrs by MTT assay; type: functional; conditions: Homo sapiens
# Summary of the method: (§8)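 HREC viability measured by MTT test after compound exposure for 24, 48, 72 or 96 h, with concentrations up to 200 μM.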
# HREC [11] = assay: (§9) Suppression of VEGF-A-induced cell migration in HREC assessed as crossing cells count at 5 uM incubated for 72 hrs by wound healing assay (reference value: 26%); type: functional; conditions: Homo sapiens
# HREC [12] = assay: (§10) Suppression of VEGF-A-induced cell migration in HREC assessed as crossing cells count at 5 uM incubated for 24 hrs by wound healing assay (reference value: 63%); type: functional; conditions: Homo sapiens
# [13] = Displacement of [3H]-DTG from sigma2 receptor in guinea pig brain membranes by scintillation counting; type: cell membranes, Cavia porcellus, Cell membrane
# [14] = Cytotoxicity in HREC assessed as reduction in cell viability incubated for 48 hrs by MTT assay; type: functional; conditions: Homo sapiens; summary of the method: as §3
# HREC [15] = assay: Cytotoxicity in HREC assessed as reduction in cell viability at 20 uM incubated for 72 hrs in presence of 1 uM sigma2 receptor antagonist AC927 by MTT assay; type: functional; conditions: Homo sapiens
# Summary of the method: (§11)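 HREC were co-incubated for 72 h with the test agent plus either the σ1 agonist (+)-pentazocine (1 μM) or the σ2 ligand AC927 (1 μM). Viability was read by MTT test.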
# [16] = Cytotoxicity in HREC assessed as reduction in cell viability at 200 uM incubated for 24 hrs by MTT assay; type: functional, Homo sapiens; summary of the method: as §8
# [17] = Cytotoxicity in HREC assessed as reduction in cell viability at 20 uM incubated for 72 hrs by MTT assay; type: functional, Homo sapiens; summary of the method: as §8
# HREC [18] = assay: Cytotoxicity in HREC assessed as reduction in cell viability by MTT assay; type: functional; conditions: Homo sapiens, TDE = time-dependent effect; summary of the method: as §3
# D(3) dopamine receptor = D(3) dopamine receptor (Rattus norvegicus, UniProt P19020); assay: Displacement of [3H]-7-OH-DPAT from DRD3 in rat olfactory tubercle by scintillation counting; type: tissue-based
# HREC [19] = assay: Cytotoxicity in HREC assessed as reduction in cell viability at 20 uM incubated for 72 hrs in presence of 1 uM sigma1 selective agonist (+)-pentazocine by MTT assay; type: functional; conditions: Homo sapiens; summary of the method: as §11
# [20] = Suppression of VEGF-A-induced pro-angiogenesis in HREC assessed as alive cell number count at 5 uM incubated for 24 hrs by Trypan blue dye exclusion assay (reference value: 52%); type: functional, Homo sapiens
# [21] = Suppression of VEGF-A-induced pro-angiogenesis in HREC assessed as alive cell number count at 5 uM incubated for 72 hrs by Trypan blue dye exclusion assay (reference value: 42%); type: functional, Homo sapiens
# [22] = target: Histone deacetylase (Homo sapiens) (UniProt Q13547+O15379+Q9UBN7+Q92769+Q9UQL6+Q8WUI4+Q9BY41+Q96DB2+P56524+Q9UKV0+Q969S8); assay: Inhibition of HDAC in human HeLa cell extracts at 5 uM using fluorescently labeled HDAC substrate
# [23] = Cytotoxicity in HREC assessed as reduction in cell viability at 5 uM incubated for 72 hrs in presence of 1 uM sigma2 receptor antagonist AC927 by MTT assay; type: functional, Homo sapiens
# Summary of the method: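 HRECs co-incubated with compound and the σ2 ligand AC927 (1 μM) for 72 h. Cell viability read by MTT test.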
# [24] = as §5; type: functional, Homo sapiens; design: scale not given: the % may be the effect or the level left; summary of the method: as §6
# HREC [25] = assay: Suppression of VEGF-A-induced cell migration in HREC assessed as effect on crossing cells count at 5 uM incubated for 24 to 72 hrs in presence of 1 to 2 uM sigma1 selective agonist (+)-pentazocine by wound healing assay; type: functional; conditions: Homo sapiens, time 24-72 hrs; summary of the method: as §4
# HREC [26] = assay: Suppression of VEGF-A-induced angiogenesis in HREC assessed as reduction of the ramification number at 5 uM incubated for 24 hrs in presence of 2 uM sigma2 selective antagonist AC927 by Matrigel based tube formation assay; type: functional, tissue-based; conditions: Homo sapiens
# Summary of the method: (§12)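 HREC were plated on Matrigel with VEGF-A stimulation. Emerging branch points (ramifications) from cell bodies were counted by phase-contrast imaging.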
# [27] = Stability in pH 1.3 buffer by HPLC analysis; type: physicochemical
# Summary of the method: (§13)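 Chemical stability was tested at 37 °C in aqueous buffer at pH 1.3 (non-enzymatic simulated gastric fluid) or pH 7.4.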
# [28] = as §7; type: functional, Homo sapiens; design: scale not given: the % may be the effect or the level left; summary of the method: as §6
# HREC [29] = assay: Cytotoxicity in HREC assessed as reduction in cell viability at 5 uM incubated for 72 hrs in presence of 1 uM sigma1 selective agonist (+)-pentazocine by MTT assay; type: functional; conditions: Homo sapiens; summary of the method: as §11
# [30] = as §1; type: functional, Homo sapiens; design: scale not given: the % may be the effect or the level left; summary of the method: as §2
# [31] = as §9; type: functional, Homo sapiens
# HREC [32] = assay: Suppression of VEGF-A-induced cell migration in HREC assessed as effect on crossing cells count at 5 uM incubated for 24 to 72 hrs in presence of 1 to 2 uM sigma2 receptor antagonist AC927 by wound healing assay; type: functional; conditions: Homo sapiens, time 24-72 hrs
# [33] = as §10; type: functional, Homo sapiens
# D(2) dopamine receptor = D(2) dopamine receptor (Rattus norvegicus, UniProt P61169); assay: Displacement of [3H]-spiperone from DRD2 in rat striatum by scintillation counting; type: tissue-based
# [34] = Stability in pH 7.4 buffer by HPLC analysis; type: physicochemical; summary of the method: as §13
# [35] = Stability in rat plasma assessed as compound hydrolysis at 37 degC by HPLC analysis; type: ADME, cell-free
# Summary of the method: (§14)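 Compound was incubated in rat or human plasma, and ester hydrolysis was followed. The rate was expressed as the observed rate constant kobs.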
# [36] = Cytotoxicity in HREC assessed as reduction in cell viability at 5 uM incubated for 72 hrs by MTT assay; type: functional, Homo sapiens; summary of the method: as §8
# [37] = Cytotoxicity in HREC assessed as reduction in cell viability at 5 uM incubated for 24 hrs by MTT assay; type: functional, Homo sapiens; summary of the method: as §8
# HREC [38] = assay: Suppression of VEGF-A-induced angiogenesis in HREC assessed as reduction of the ramification number at 5 uM incubated for 24 hrs in presence of 2 uM sigma1 selective agonist (+)-pentazocine by Matrigel based tube formation assay; type: functional, tissue-based; conditions: Homo sapiens; summary of the method: as §12
# [39] = Stability in human plasma assessed as compound hydrolysis at 37 degC by HPLC analysis; type: ADME, cell-free; summary of the method: as §14
# [40] = Solubility in water incubated for 1 hr by HPLC analysis; type: physicochemical
# Chain of D(3) dopamine receptor (P19020 whole entry): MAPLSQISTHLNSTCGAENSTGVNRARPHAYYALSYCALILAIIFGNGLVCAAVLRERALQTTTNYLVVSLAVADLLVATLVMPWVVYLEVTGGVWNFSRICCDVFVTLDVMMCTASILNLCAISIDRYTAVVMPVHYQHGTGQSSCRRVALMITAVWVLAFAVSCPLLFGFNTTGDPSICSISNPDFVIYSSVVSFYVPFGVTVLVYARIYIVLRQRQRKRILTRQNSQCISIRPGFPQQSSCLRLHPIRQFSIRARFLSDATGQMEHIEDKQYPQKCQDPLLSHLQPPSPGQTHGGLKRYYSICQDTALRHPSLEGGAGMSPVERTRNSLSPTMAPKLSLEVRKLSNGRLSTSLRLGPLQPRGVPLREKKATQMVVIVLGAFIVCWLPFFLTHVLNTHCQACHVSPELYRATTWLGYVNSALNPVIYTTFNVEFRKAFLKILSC
# Chain of Sigma non-opioid intracellular receptor 1 (Q60492 whole entry): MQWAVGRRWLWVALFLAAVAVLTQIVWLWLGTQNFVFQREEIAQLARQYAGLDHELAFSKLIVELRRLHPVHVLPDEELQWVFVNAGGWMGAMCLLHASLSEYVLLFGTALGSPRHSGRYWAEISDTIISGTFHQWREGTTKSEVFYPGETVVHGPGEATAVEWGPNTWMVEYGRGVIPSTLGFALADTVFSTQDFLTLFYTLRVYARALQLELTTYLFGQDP
# Chain of D(2) dopamine receptor (P61169 whole entry): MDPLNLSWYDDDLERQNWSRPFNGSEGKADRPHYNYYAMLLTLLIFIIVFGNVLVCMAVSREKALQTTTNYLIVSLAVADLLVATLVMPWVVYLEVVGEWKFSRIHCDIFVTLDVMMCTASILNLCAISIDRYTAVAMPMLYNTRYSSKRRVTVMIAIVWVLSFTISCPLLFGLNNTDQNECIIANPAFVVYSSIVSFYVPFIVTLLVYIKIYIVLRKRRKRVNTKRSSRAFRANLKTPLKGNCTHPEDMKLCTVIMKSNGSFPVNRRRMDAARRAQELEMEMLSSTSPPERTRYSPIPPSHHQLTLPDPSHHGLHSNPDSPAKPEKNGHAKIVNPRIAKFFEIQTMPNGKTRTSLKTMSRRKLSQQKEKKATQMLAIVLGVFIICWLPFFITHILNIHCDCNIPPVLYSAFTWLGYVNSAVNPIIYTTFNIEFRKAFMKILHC
compound,measurement,setting,value
O=C(CCCN1CCC(O)(c2ccc(Cl)cc2)CC1)c1ccc(F)cc1 [HALOPERIDOL],Activity,HREC [1],inactive
same,Activity,HREC [2],inactive
same,Activity,HREC [3],inactive
same,IC50,[4]; read-out: IC50,2.28 µM
same,IC50,[4]; read-out: pIC50 (converted),2.29 µM
CCCC(CCC)C(=O)O [VALPROIC ACID],Ki,[5],> 10 µM
same,Activity,HREC [6],inactive
same,Activity,HREC [7],inactive
same,IC50,[8]; read-out: IC50,1390 µM
same,IC50,[8]; read-out: pIC50 (converted),1390 µM
same,Activity,HREC [9],inactive
same,IC50,[10]; read-out: IC50,1220 µM
same,IC50,[10]; read-out: pIC50 (converted),1220 µM
same,Activity,HREC [11],inactive
same,Activity,HREC [12],inactive
same,IC50,[4]; read-out: IC50,1480 µM
same,IC50,[4]; read-out: pIC50 (converted),1480 µM
same,Ki,[13],> 10 µM
same,IC50,[14]; read-out: IC50,1450 µM
same,IC50,[14]; read-out: pIC50 (converted),1450 µM
OC(CCCN1CCC(O)(c2ccc(Cl)cc2)CC1)c1ccc(F)cc1 (racemic) [HYDROXYHALOPERIDOL],Activity,HREC [6],inactive
same,Activity,HREC [15],inactive
same,Activity,HREC [7],inactive
same,IC50,[8]; read-out: IC50,68.7 µM
same,IC50,[8]; read-out: pIC50 (converted),68.7 µM
same,Activity,HREC [9],inactive
same,IC50,[10]; read-out: IC50,> 200 µM
same,Activity,[16],<50%
same,Activity,HREC [11],inactive
same,Activity,[17],29%
same,Activity,HREC [12],inactive
same,Activity,HREC [18],Tde
same,IC50,[4]; read-out: IC50,56.6 µM
same,IC50,[4]; read-out: pIC50 (converted),56.6 µM
same,Ki,D(3) dopamine receptor,1.02 µM
same,Activity,HREC [19],inactive
same,Ki,[13],0.0024 µM
same,IC50,[14]; read-out: IC50,128 µM
same,IC50,[14]; read-out: pIC50 (converted),128 µM
CCCC(CCC)C(=O)OC(CCCN1CCC(O)(c2ccc(Cl)cc2)CC1)c1ccc(F)cc1 (racemic),Activity,[20],28%
same,Activity,[21],30%
same,inhibition,[22],inactive
same,Ki,[5],0.013 µM
same,Activity,HREC [6],inactive
same,Activity,[23],18%
same,Activity,[24],32%
same,Activity,HREC [25],inactive
same,Activity,HREC [26],Active
same,IC50,[8]; read-out: IC50,10.1 µM
same,IC50,[8]; read-out: pIC50 (converted),10.1 µM
same,half-life,[27],129 h
same,Activity,[28],52%
same,Activity,HREC [29],inactive
same,Activity,[30],67%
same,IC50,[10]; read-out: IC50,10.5 µM
same,IC50,[10]; read-out: pIC50 (converted),10.5 µM
same,Activity,[31],24%
same,Activity,HREC [32],Active
same,Activity,[33],55%
same,IC50,[4]; read-out: IC50,10.6 µM
same,IC50,[4]; read-out: pIC50 (converted),10.6 µM
same,Ki,D(3) dopamine receptor,> 5 µM
same,Ki,D(2) dopamine receptor,> 5 µM
same,Ki,[13],0.124 µM
same,half-life,[34],134 h
same,Stabilty,[35],Unstable
same,Activity,[36],25%
same,Activity,[37],28%
same,IC50,[14]; read-out: IC50,11.1 µM
same,IC50,[14]; read-out: pIC50 (converted),11.1 µM
same,Activity,HREC [38],inactive
same,Stabilty,[39],Stable
same,solubility at 1 h,[40],1400 µg/mL
